Rows were chosen to be rich in hits. Some 7.2% of all compounds tested hit in one or more screens of this group.
BAP1 block = inhibitors of BAP1 deubiquitinase, primary screen, biochemical, Ub-AMC fluorescence, kinetic; AID 436, 2006; 0.48% of 72,000 active; calls only at 20 µM; Ubiquitin carboxyl-terminal hydrolase BAP1 (Homo sapiens), Q92560; recombinant BAP1, Ub-AMC hydrolysis fluorescence kinetic; active compounds read low;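 active = activity remaining at or below 50% of control, provided the compound also passes the data quality filters; inactive = the rest, including low values that fail the filters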
M1 antag = antagonists of rat M1 muscarinic receptor. 3.4% of 64,000 active. Muscarinic acetylcholine receptor M1 (Rattus norvegicus), P08482. B-score at 10 µM. CHO-M1 cells, Fluo-4 calcium, ACh EC80 antagonist mode; active compounds read low;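 active = calcium fluorescence response, raw or row-and-column corrected B-score, differing from the plate sample mean either way at a set confidence level, mostly lower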
HEK293 NFkB inh = inhibitors of PMA/ionomycin-induced NF-kB reporter, primary screen, antigen receptor NF-kB inhibitor project, cell-based, HEK-293 luciferase reporter, luminescence; inhibition, % at 3 µM; HEK-293 NF-kB luciferase reporter; 0.21% of 62,000 active;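 active = inhibition above the mean of all tested compounds plus 3 SD, cut at about 40% in these data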
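Signal: luciferase luminescence; Material: HEK-293 cells with stable firefly luciferase reporter driven by four HIV NF-kB elements; Probe or stimulus: PMA with ionomycin; Replication: tested once; Times: 1 h compound pretreatment, then 16 h stimulation at 37 °C, 5% CO2; Benchmarks: DMSO and 10 µM reference inhibitor; Evaluation: per-plate % inhibition versus controls.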
hDAT+cocaine = changed hDAT dopamine uptake under cocaine IC80, either direction, primary screen, cocaine antagonist project, cell-based, LLC-PK1 hDAT, [14C]-dopamine uptake, MLSMR; Sodium-dependent dopamine transporter (Homo sapiens), Q01959; LLC-PK1 hDAT cells, [14C]-dopamine uptake with cocaine IC80; actives deviate in either direction; B-score at 10 µM; 1.3% of 110,000 active;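 active = Z score or B-score, a plate-position-corrected score, falls beyond the plate's 99.7% confidence bounds, in either direction; inactive = both scores lie inside the 99.7% bounds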
Target sequence (Q01959 whole entry, looked up): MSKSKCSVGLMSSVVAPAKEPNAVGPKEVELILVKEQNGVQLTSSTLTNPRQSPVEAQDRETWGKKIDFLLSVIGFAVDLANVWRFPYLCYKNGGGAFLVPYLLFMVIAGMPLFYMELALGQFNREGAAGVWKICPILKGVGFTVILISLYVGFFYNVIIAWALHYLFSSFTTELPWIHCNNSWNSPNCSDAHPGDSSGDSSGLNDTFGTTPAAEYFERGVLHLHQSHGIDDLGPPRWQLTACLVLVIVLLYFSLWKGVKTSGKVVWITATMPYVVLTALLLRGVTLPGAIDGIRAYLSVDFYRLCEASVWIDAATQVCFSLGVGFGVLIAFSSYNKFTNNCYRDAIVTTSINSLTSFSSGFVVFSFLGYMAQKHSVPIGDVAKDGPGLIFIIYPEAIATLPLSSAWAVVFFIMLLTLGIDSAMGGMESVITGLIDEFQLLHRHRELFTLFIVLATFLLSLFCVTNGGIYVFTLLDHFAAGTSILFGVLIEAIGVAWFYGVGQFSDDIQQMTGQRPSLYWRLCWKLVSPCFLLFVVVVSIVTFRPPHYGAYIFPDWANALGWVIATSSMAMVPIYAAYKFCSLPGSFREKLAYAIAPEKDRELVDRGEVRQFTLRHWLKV
M1 ag = M1 muscarinic receptor agonists, primary screen, CHO-M1 cells, Fluo-4 calcium, agonist mode; 3% of 64,000 active; Muscarinic acetylcholine receptor M1; Fluo-4 calcium fluorescence; active compounds read high; B-score at 10 µM;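 active = fluorescence rise, raw or as B-score row- and column-corrected plate score, outside the 99.7% band of its plate's samples, either direction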
D1 mod = D1 CRE-luciferase signal change, two-sided – cell-based, HEK293 D1, dopamine EC30, D1 allosteric modulator project, primary screen. dopamine EC30 potentiation; actives deviate in either direction. 5.9% of 58,000 active. B-score at 10 µM. D(1A) dopamine receptor (Homo sapiens), P21728;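 active = luminescence count or its row- and column-corrected plate score outside the 99.7% band of the plate's sample wells, on either side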
M1 antag confirm = rat M1 muscarinic receptor antagonists, confirmation, CHO cells, Fluo-4 calcium, duplicate | 43% of 1,700 active | calcium response (max-min fluorescence) at 10 µM | ACh EC80 antagonism; active compounds read low | shares compounds with M1 antag | AID 677, 2007;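 active = calcium response below the same-plate mean of wells given acetylcholine alone at its 80%-effect dose, minus 3 SD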
mGluR4 antag = human mGluR4 response to M1 antagonist hits, M1 allosteric modulator project, cell-based, antagonist mode, secondary assay 1. shares compounds with M1 antag. CHO-mGluR4 calcium flux, Fluo-4 fluorescence, glutamate EC80; active compounds read low. fluorescence response (max-min) at 10 µM. 0.9% of 1,700 active. AID 678, 2007;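 active = fluorescence response below the plate's average for near-maximal glutamate wells, less 3 SD of those wells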;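 also: raw unnormalized fluorescence span taken in the window right after glutamate addition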
Of the large screens only hits and unclear results are named; the others gave an inactive call (follow-up assays come after a bar, where shown).

COc1ccc(C(=O)Oc2ccc(Cl)c3cccnc23)cc1OC	none (no result: M1 antag, HEK293 NFkB inh, hDAT+cocaine, M1 ag, D1 mod)
CC12CN3CC(C)(CN(C1)C3c1ccc(Br)cc1)C2 (centres undefined)	M1 antag -3.7 | M1 antag confirm 387 | mGluR4 antag inactive
NS(=O)(=O)c1ccc(CCNC(=O)[C@@H]2CCCN2S(=O)(=O)c2ccccc2F)cc1	none (no result: BAP1 block, M1 antag, HEK293 NFkB inh, M1 ag, D1 mod)
C=CCn1c(SCc2ccccc2C#N)nnc1-c1cc(Br)ccc1O	M1 antag -3.8 | M1 antag confirm 330 | mGluR4 antag inactive
O=C(CCC(=O)OCCCC(F)(F)C(F)(F)F)NC1CCCCC1	M1 antag -8.2 | M1 antag confirm inactive | mGluR4 antag inactive
O=C1CC(Cc2ccccc2)C(=O)N1CCCn1ccnc1 (centres undefined)	M1 antag -2.8 (no result: HEK293 NFkB inh, hDAT+cocaine) | M1 antag confirm inactive | mGluR4 antag inactive
Cc1cccc(-n2nc3c(c2NC(=O)c2ccco2)CSC3)c1	none (no result: M1 antag, HEK293 NFkB inh, hDAT+cocaine, M1 ag, D1 mod)
CCCc1[nH]nc2c1C(Cc1ccccc1)C(C#N)=C(N)O2 (centres undefined)	M1 antag -2.2 | M1 antag confirm inactive | mGluR4 antag inactive
COCCCNC(=O)C(C#N)c1nc2ccccc2nc1N1CCN(Cc2ccccc2)CC1 (centres undefined)	none (no result: HEK293 NFkB inh, D1 mod)
CN(C)CCOC(=O)C1(c2ccccc2)CCCC1	none (no result: BAP1 block, M1 antag, HEK293 NFkB inh, M1 ag, D1 mod)
CC1(C)C(c2ccccc2)=NC(c2ccc(F)cc2)N1O (centres undefined)	none
CCn1c(SCc2ccccc2)nnc1-c1ccc(S(=O)(=O)N2CCCCC2)cc1	M1 antag -2 (no result: D1 mod) | M1 antag confirm inactive | mGluR4 antag inactive
O=C(Nc1nnc(N=Cc2cccs2)s1)c1ccc(S(=O)(=O)N2CCCCC2)cc1	none (no result: M1 antag, HEK293 NFkB inh, hDAT+cocaine, M1 ag, D1 mod)
COc1ccc(C(=O)CSc2nnc(Cn3cnc4ccccc43)o2)cc1	M1 antag -2.2 | M1 antag confirm 532 | mGluR4 antag inactive
CCCN1C2CCCC1CC(NC(=O)c1ccccc1F)C2 (centres undefined)	M1 antag -3.7 | M1 antag confirm inactive | mGluR4 antag inactive
CCOC(=O)N1CCN(C(=O)CN(c2ccccc2OC)S(=O)(=O)c2ccc(C)cc2)CC1	M1 antag -2.6 | M1 antag confirm inactive | mGluR4 antag inactive
Cc1ccc2cc3c(N)c(C(=O)N4CCOCC4)sc3nc2c1	none (no result: hDAT+cocaine)
Cc1csc(NC(=O)c2ccc(Br)cc2)n1	none (no result: M1 antag, HEK293 NFkB inh, hDAT+cocaine, M1 ag, D1 mod)
CN(C)S(=O)(=O)c1cccc(C(=O)Nc2ccc(Cl)cn2)c1	M1 antag -3 (no result: D1 mod) | M1 antag confirm inactive | mGluR4 antag inactive
O=C(NCCCN1CCc2ccccc2C1)C1CCN(c2nnc(-n3cccc3)s2)CC1	M1 antag -2.9 (no result: D1 mod) | M1 antag confirm 337 | mGluR4 antag inactive
Cc1ccc(S(=O)(=O)N(CC(=O)N2CCC(C(N)=O)CC2)c2cccc(C(F)(F)F)c2)cc1	M1 antag -7.3 | M1 antag confirm inactive | mGluR4 antag inactive
Cn1c(COc2ccccc2)nnc1SCC(=O)Nc1ccc(N2CCOCC2)c(Cl)c1	none
CCOC(=O)C(CC)Sc1nc2c(cnn2-c2ccccc2)c(=O)[nH]1 (centres undefined)	none
CC(C)(C)c1ccc(OCC(O)CS(=O)(=O)c2ccccn2)cc1 (centres undefined)	M1 antag -1.8 | M1 antag confirm inactive | mGluR4 antag inactive
Cc1ccc(N2C(=O)c3cc4cccc(Br)c4cc3C2=O)cc1	none (no result: M1 antag, HEK293 NFkB inh, hDAT+cocaine, M1 ag, D1 mod)
N=c1sccn1CC(=O)NCCc1ccc(Cl)cc1	M1 antag -4.7 | M1 antag confirm 408 | mGluR4 antag inactive
Cn1ccnc1SCC(=O)c1cc2ccccc2o1	M1 antag -3.2 (no result: BAP1 block) | M1 antag confirm inactive | mGluR4 antag inactive
CC(C)c1[nH]nc2c1C(Cc1ccccc1)C(C#N)=C(N)O2 (centres undefined)	none
COc1cccc(C2=CC(c3cccs3)n3nnnc3N2)c1 (centres undefined)	none (no result: BAP1 block, M1 antag, HEK293 NFkB inh, M1 ag, D1 mod)
O=C1CC(N2CCN(c3ccccc3Cl)CC2)C(=O)N1c1ccc(F)cc1 (centres undefined)	none (no result: D1 mod)
CCCCS(=O)CC(O)COc1ccc(C(C)(C)C)cc1 (centres undefined)	none
CC1(C)Nc2ccccc2N(CC(=O)N2CCCCC2)C1=O	M1 antag -1.3, hDAT+cocaine 1.4 | M1 antag confirm inactive | mGluR4 antag inactive
O=C1OC2c3ccccc3C(=O)N2c2ccccc21 (centres undefined)	none (no result: M1 antag, HEK293 NFkB inh, hDAT+cocaine, M1 ag, D1 mod)
Oc1ccc(Nc2nc(NCC3CCCO3)c3ccccc3n2)cc1 (centres undefined)	M1 antag -5.7, D1 mod -2.9 | M1 antag confirm 483 | mGluR4 antag inactive
CCOC(=O)CCSCC(=O)Nc1nnc(C)s1	M1 antag -2.4 | M1 antag confirm inactive | mGluR4 antag inactive
COc1ccc(C)cc1Nc1n[nH]c(C)c1[N+](=O)[O-]	none (no result: M1 antag, HEK293 NFkB inh, hDAT+cocaine, M1 ag, D1 mod)
CNc1nc(N)c(C(=O)C(C)(C)C)s1	M1 antag -1.8 (no result: D1 mod) | M1 antag confirm inactive | mGluR4 antag inactive
COc1cccc(CNCCc2c[nH]c3ccccc23)c1OCc1ccc(F)cc1	none (no result: BAP1 block, M1 antag, HEK293 NFkB inh, M1 ag, D1 mod)
CCCCOc1ccc(CN2CCC(O)CC2)cc1	M1 antag -2.2 | M1 antag confirm inactive | mGluR4 antag inactive
CCCOc1ccc2oc(=O)c3c(c2c1)CCCN3C(=O)CN(C)Cc1ccccc1	M1 antag -6.5 | M1 antag confirm 386 | mGluR4 antag inactive
CCOC(=O)N1CCN(C(=O)CN(C2CCCCC2)S(=O)(=O)c2ccc(C)cc2)CC1	none (no result: BAP1 block)
COc1ccc(Br)cc1CN1CCCC(C(=O)N2CCCCCC2)C1 (centres undefined)	M1 antag -3.1 | M1 antag confirm 313 | mGluR4 antag inactive
